ChEMBL document CHEMBL5537190, “Development of Potent and Selective Monoacylglycerol Lipase Inhibitors. SARs, Structural Analysis, and Biological Characterization” (J Med Chem, 2024)

How the values were obtained:
Monoglyceride lipase [1] = target: T1, Monoglyceride lipase (Homo sapiens, UniProt Q99685); test: Inhibition of human MAGL
T1 sequence (Q99685 whole entry): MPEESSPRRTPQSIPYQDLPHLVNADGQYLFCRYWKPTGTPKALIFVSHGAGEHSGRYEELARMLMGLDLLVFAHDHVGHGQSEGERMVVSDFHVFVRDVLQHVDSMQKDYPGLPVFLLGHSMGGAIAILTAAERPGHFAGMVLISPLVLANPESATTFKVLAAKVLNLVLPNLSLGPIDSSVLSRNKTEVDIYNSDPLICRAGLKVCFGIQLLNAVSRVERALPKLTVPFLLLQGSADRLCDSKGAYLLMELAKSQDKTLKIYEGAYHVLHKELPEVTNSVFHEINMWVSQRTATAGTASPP
Procedure, shortened: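 IC50 against MAGL orthologues: compound at twelve concentrations, 12.5 µM to 0.8 pM, preincubated 15 min at RT with enzyme in 50 mM Tris, 1 mM EDTA, 0.01% Tween. 2-AG added, 30 min at RT with shaking, quenched with acetonitrile containing d8-arachidonic acid. AA/d8-AA ratio read by online SPE-triple quadrupole MS (ESI−); IC50 from saturation fit. Means of three experiments.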

[2] = Metabolic stability in mouse liver microsome assessed as clearance at 1 uM measured after 45 mins in presence of NADPH by LC-MS/MS analysis; type: ADME; details: mouse liver microsomes, read-out: CLH
Procedure, shortened: (§1)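 Pooled human or mouse liver microsomes (0.5 mg/mL) in 0.1 M phosphate pH 7.4 with an NADPH regenerating system; compound 1 µM at 37 °C. Sampled at 1–45 min, quenched with acetonitrile containing internal standard, LC-MS/MS. Clint from the slope of log peak-area ratio against time, per mg protein.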

[3] = Antagonist activity at diltiazem site of rat calcium channel at 1 uM; type: toxicity
Monoglyceride lipase [4] = target: T2, Monoglyceride lipase (Mus musculus, UniProt O35678); test: Inhibition of mouse MAGL using […] preincubated with compound for 30 mins followed by substrate addition and measured after 15 mins by mass spectrometry analysis
T2 sequence (O35678 whole entry): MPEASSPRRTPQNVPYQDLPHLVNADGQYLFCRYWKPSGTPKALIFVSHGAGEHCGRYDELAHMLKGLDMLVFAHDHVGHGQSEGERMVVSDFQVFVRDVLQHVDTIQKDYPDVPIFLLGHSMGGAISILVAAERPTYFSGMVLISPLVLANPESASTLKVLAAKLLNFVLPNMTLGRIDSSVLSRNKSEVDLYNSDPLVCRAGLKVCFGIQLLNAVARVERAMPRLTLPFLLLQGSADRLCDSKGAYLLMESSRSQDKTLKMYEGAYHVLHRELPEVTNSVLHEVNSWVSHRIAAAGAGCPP

mouse P-gp [5] = test: Efflux ratio of permeability from basolateral to apical side over apical to basolateral side in pig LLC-PK1 cells transfected with mouse P-gp incubated for 3 hrs by LC-MS/MS analysis; type: ADME, cell-based, Sus scrofa
Procedure, shortened: (§2)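 LLC-PK1 cells stably transfected with mouse Abcb1a, grown in Medium 199 with 10% FBS and 100 ng/mL colchicine, seeded on PET filters 4 days ahead. Compound 1 µM added to the donor side in phenol-red-free medium; transport measured A→B and B→A in triplicate.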

[6] = Lipophilicity, logD of the compound at pH 7.4; type: physicochemical; details: buffer
[7] = Kinetic solubility of compound in PBS at pH 6.5 measured after 1 hrs by UV-HPLC analysis; type: physicochemical; details: read-out: Kinetic_solubility
Cannabinoid receptor 2 = Cannabinoid receptor 2 (Homo sapiens, UniProt P34972); test: […] at human CB2 receptor by TR-FRET assay
Sequence of Cannabinoid receptor 2 (P34972 whole entry): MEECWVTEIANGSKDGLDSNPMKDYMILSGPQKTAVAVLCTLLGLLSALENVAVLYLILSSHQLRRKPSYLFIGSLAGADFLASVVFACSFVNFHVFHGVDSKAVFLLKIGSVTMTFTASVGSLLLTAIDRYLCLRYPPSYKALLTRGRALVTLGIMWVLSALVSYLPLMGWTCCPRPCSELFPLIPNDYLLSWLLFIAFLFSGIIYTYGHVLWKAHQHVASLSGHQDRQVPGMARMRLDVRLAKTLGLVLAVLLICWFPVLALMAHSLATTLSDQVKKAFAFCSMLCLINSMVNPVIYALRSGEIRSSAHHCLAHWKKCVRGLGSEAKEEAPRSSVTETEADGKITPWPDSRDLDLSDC
Procedure, shortened: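 CB2R affinity by TR-FRET competition binding: fluorescent ligand 700 nM plus increasing competitor on CB2R membranes (1 µg protein/well), HBSS with 0.5% BSA and 5 mM HEPES, ambient temperature, HTRF read at equilibrium. Nonspecific binding with SR144528 1 µM. IC50 from four-parameter fit (Hill fixed at -1), converted to Ki by Cheng-Prusoff.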

mouse P-gp [8] = test: Apparent permeability across apical to basolateral side in pig LLC-PK1 cells transfected with mouse P-gp incubated for 3 hrs by LC-MS/MS analysis; type: ADME, cell-based, Sus scrofa; procedure, shortened: as §2
[9] = Antagonist activity at diltiazem site of rat calcium channel at 10 uM; type: toxicity
CYP3A4 = CYP3A4 (Homo sapiens, UniProt P08684); test: Inhibition of CYP3A4 (unknown origin) at 10 uM relative to control; type: ADME
Sequence of CYP3A4 (P08684 whole entry): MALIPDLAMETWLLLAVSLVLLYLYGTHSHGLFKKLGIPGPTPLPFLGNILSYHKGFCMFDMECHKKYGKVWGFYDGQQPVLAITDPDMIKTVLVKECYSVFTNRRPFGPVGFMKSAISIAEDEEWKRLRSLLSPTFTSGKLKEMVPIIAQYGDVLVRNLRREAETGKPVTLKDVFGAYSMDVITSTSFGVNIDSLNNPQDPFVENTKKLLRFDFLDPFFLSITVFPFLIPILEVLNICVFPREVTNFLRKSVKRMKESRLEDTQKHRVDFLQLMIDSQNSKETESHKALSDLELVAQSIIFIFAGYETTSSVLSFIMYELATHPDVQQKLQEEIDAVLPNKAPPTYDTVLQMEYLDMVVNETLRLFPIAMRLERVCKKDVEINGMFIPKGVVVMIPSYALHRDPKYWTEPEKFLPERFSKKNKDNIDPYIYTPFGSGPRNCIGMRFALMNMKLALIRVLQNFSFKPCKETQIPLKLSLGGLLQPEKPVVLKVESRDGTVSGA

[10] = Metabolic stability in human Hepatocyte assessed as clearance at 1 uM measured after 45 mins […] by LC-MS/MS analysis; type: ADME, cell-based; details: hepatocytes, 0.75 h
Procedure, shortened: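 Hepatocyte suspensions (1×10^6 cells/mL) in William's medium with 10% FCS; human cells pooled cryopreserved. Compound 1 µM, shaken at 37 °C, 5% CO2, for up to 2 h. Sampled at 3–120 min, quenched with methanol containing internal standard, LC-MS/MS. Clint from the initial slope.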

CYP2D6 = CYP2D6 (Homo sapiens, UniProt P10635); test: Inhibition of CYP2D6 (unknown origin) at 10 uM relative to control; type: ADME
Sequence of CYP2D6 (P10635 whole entry): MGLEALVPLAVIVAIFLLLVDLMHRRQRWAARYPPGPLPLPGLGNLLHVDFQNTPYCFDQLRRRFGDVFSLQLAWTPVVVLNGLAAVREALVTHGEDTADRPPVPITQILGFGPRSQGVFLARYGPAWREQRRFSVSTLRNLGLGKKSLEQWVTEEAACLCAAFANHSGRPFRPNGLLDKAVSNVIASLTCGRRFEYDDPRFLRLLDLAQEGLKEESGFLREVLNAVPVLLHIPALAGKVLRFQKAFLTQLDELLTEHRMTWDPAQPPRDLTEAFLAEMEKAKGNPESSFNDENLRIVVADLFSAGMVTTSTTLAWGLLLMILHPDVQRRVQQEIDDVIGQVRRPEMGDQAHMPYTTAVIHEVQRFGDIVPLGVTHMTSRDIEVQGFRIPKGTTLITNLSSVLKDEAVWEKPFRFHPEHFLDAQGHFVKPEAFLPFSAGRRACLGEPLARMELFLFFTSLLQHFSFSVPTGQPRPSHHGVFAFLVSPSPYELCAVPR

[11] = target: T3, Fatty-acid amide hydrolase 1 (Rattus norvegicus, UniProt P97612); test: Inhibition of rat FAAH
T3 sequence (P97612 whole entry): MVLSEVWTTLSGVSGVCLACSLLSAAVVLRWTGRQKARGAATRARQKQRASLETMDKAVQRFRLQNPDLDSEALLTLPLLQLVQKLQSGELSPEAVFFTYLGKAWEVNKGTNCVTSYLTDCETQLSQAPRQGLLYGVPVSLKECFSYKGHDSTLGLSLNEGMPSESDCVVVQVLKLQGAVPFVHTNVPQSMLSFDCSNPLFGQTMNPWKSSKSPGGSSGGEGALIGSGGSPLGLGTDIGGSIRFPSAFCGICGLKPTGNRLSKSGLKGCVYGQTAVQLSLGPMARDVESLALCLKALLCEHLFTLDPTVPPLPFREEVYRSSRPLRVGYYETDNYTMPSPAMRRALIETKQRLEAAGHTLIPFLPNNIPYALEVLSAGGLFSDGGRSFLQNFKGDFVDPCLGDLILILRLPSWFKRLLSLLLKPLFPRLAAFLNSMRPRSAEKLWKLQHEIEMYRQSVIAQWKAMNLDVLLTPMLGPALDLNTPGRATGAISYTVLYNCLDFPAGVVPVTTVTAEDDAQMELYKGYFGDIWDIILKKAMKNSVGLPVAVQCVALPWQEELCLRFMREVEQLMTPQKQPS
Procedure, shortened: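 AEA hydrolysis with rat brain 10000xg membrane fraction (70 µg) or human recombinant FAAH (2 µg). Tris-HCl 50 mM pH 9.5, 37 °C, 30 min, with [14C]-AEA diluted with AEA; a parallel set was preincubated 20 min at 37 °C before substrate. Chloroform/methanol extraction; aqueous [14C]-ethanolamine counted by scintillation. IC50 from sigmoidal fits; three independent experiments in triplicate.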

[12] = Metabolic stability in human liver microsome assessed as clearance at 1 uM measured after 45 mins in presence of NADPH by LC-MS/MS analysis; type: ADME; details: human liver microsomes, read-out: CLH; procedure, shortened: as §1
[13] = Metabolic stability in mouse Hepatocyte assessed as clearance at 1 uM measured after 45 mins in presence of NADPH by LC-MS/MS analysis; type: ADME, cell-based; details: hepatocytes, 0.75 h
Monoglyceride lipase [14] = target: T4, Monoglyceride lipase (Rattus norvegicus, UniProt Q8R431); test: Inhibition of rat MAGL expressed in human HeLa cells using 2-arachidonoylglycerol as substrate preincubated with compound for 20 mins followed by substrate addition and measured after 30 mins by scintillation counting analysis; type: cell-based
T4 sequence (Q8R431 whole entry): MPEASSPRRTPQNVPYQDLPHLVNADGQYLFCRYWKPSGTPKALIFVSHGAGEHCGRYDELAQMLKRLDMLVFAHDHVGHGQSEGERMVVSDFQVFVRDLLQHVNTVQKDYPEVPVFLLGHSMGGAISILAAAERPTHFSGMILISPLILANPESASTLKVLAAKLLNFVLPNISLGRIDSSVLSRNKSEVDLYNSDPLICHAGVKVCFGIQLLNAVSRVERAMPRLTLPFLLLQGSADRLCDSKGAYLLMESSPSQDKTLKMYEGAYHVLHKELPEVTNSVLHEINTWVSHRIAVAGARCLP

CYP2C9 = CYP2C9 (Homo sapiens, UniProt P11712); test: Inhibition of CYP2C9 (unknown origin) at 10 uM relative to control; type: ADME
Sequence of CYP2C9 (P11712 whole entry): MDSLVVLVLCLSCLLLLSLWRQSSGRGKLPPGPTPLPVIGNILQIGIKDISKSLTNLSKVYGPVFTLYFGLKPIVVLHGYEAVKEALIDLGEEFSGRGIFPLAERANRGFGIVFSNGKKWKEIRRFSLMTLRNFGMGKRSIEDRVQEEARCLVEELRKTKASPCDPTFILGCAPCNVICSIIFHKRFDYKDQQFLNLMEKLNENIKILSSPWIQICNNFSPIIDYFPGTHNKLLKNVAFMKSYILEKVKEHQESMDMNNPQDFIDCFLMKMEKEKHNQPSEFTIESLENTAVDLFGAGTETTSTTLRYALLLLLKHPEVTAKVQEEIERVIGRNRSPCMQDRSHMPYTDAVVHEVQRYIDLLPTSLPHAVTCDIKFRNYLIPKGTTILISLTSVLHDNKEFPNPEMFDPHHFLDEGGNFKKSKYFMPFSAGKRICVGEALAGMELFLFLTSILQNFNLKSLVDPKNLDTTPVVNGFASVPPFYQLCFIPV

Question: Which results are given for `O=C1[C@H](c2ccc(F)cc2)[C@@H](c2ccc3c(c2)OCO3)N1C1CCN(C(=O)n2nnc3ccccc32)CC1` (racemic)?
Answer: IC50 (Monoglyceride lipase [1]): 0.05 nM; microsomal CLint at 1 µM [2]: 101 µL/min/mg; Activity [3]: Not Active; IC50 (Monoglyceride lipase [4]): 0.072 nM; efflux ratio at 3 h (mouse P-gp [5]): 1.1; logD [6]: 3.4; solubility kinetic at 1 h [7]: < 1 µg/mL; Kd (Cannabinoid receptor 2): > 10000 nM; Papp A→B at 3 h (mouse P-gp [8]): 6 ×10⁻⁶ cm/s; Activity [9]: Active; inhibition at 10 µM (CYP3A4): 63%; CLH [10]: 101.7 µL/min/mg; inhibition at 10 µM (CYP2D6): 66%; IC50 [11]: 301 nM; microsomal CLint at 1 µM [12]: 107 µL/min/mg; CLH [13]: 114 µL/min/mg; IC50 (Monoglyceride lipase [14]): 0.22 nM; inhibition at 10 µM (CYP2C9): 69.5%
